Activity and AFC50 data for four compounds are collected here from ChEMBL document CHEMBL3046255, “Moluccensins R-Y, limonoids from the seeds of a mangrove, Xylocarpus moluccensis” (2012).

SMILES strings stand for the structures.

Assay type in all cases: functional
Experiment [1] has as its system Brontispa longissima. Nature of the experiment: Antifeedant activity against third-instar larvae of Brontispa longissima at 1 mg/mL after 48 hr by conventional leaf disk method. In short, it runs like this:
(§1)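 Third-instar larvae exposed to test material at 1 mg/mL. Antifeedant rate is given as percent, mean ± SD, and is read after 24 h […] and 48 h […].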

For experiment [2], the system named is Brontispa longissima. Nature of the experiment: Antifeedant activity against third-instar larvae of Brontispa longissima at 1 mg/mL after 24 hr by conventional leaf disk method. In short, it runs like this:
as §1

For experiment [3], the system named is Brontispa longissima. Nature of the experiment: Antifeedant activity against third-instar larvae of Brontispa longissima after 24 hr by conventional leaf disk method. The essentials:
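Value is an AFC50: the concentration giving 50% antifeedant activity against third-instar larvae after 24 h exposure.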

Experiment [4] concerns Brontispa longissima. The experiment can be described thus: Insecticidal activity against third-instar larvae of Brontispa longissima assessed as mortality at 1 mg/mL after 9 days.

`COC(=O)C[C@H]1C(C)(C)[C@H](OC(C)=O)[C@]2(O)CC3=C4CC(=O)O[C@@H](c5ccoc5)[C@]4(C)CC[C@@H]3[C@@]1(C)C2=O` [2-HYDROXYFISSINOLIDE]: the Activity with Brontispa longissima [1] turned out to be 91.5%; in the experiment with Brontispa longissima [2], 93.7%; in the experiment with Brontispa longissima [4] it was 34.4%. The compound further came in with an AFC50 in the experiment on Brontispa longissima [3] of 94 µg/mL.

Take `COC(=O)[C@H](O)[C@H]1C(C)(C)C(=O)[C@@H]2CC3=C4CC(=O)O[C@@H](c5ccoc5)[C@]4(C)CC[C@@H]3[C@@]1(C)C2=O` [6-HYDROXYMEXICANOLIDE]: the Activity in the experiment with Brontispa longissima [1] was found to be 69.3%; in the experiment on Brontispa longissima [2], 76.6%; in the experiment with Brontispa longissima [4], 20.7%.

As for `COC(=O)[C@H](O)[C@H]1C(C)(C)[C@H](OC(=O)C(C)C)[C@]2(O)CC3=C4CC(=O)O[C@@H](c5ccoc5)[C@]4(C)CC[C@@H]3[C@@]1(C)C2=O` [MOLUCCENSIN R], the Activity in the experiment with Brontispa longissima [1] amounted to 62.1%; in the experiment with Brontispa longissima [2] it was 69.6%; in the experiment on Brontispa longissima [4] it was 17%.

Regarding `CCC(C)C(=O)O[C@H]1C(C)(C)[C@H]([C@@H](O)C(=O)OC)[C@]2(C)C(=O)[C@@]1(O)CC1=C3CC(=O)O[C@@H](c4ccoc4)[C@]3(C)CC[C@@H]12` (stereo partly drawn) [MOLUCCENSIN S], the Activity in the experiment on Brontispa longissima [1] is recorded as 44.1%; with Brontispa longissima [2], 42.3%; in the experiment with Brontispa longissima [4] it was 48.2%.
